Data as given in ChEMBL document CHEMBL4673258, “Discovery of IPN60090, a Clinical Stage Selective Glutaminase-1 (GLS-1) Inhibitor with Excellent Pharmacokinetic and Physicochemical Properties” (J Med Chem, 2020).

Experiments:
[1] = Cmax in Sprague-Dawley rat at 3 mg/kg, po administered via gavage by LC-MS/MS analysis; format: ADME, organism-based; parameters: route oral, dose 3 mg/kg; details: in vivo
Summary of the method: (§1)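 Male Sprague-Dawley rats (200–300 g), fasted overnight and fed 4 h postdose, given the bis-hydrochloride salt at 3 mpk by oral gavage. Tail-vein blood into K2EDTA taken predose and at 0.083–24 h (0.083, 0.25, 0.5, 1, 2, 4, 8, 24 h). Plasma analysed by LC-MS/MS; Cmax and AUClast derived from the oral dose.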

[2] = Volume of distribution at steady state in Sprague-Dawley rat at 0.3 mg/kg, iv by LC-MS/MS analysis; format: ADME, organism-based; details: in vivo
Summary of the method: (§2)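 Bis-hydrochloride salt given to male Sprague-Dawley rats (200–300 g) or male beagle dogs (7–10 kg), fasted overnight and fed 4 h postdose. IV dose 0.3 mg/kg (rat dorsal foot vein, dog cephalic vein) or PO gavage 3 mg/kg.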

[3] = Oral bioavailability in Sprague-Dawley rat at 3 mg/kg administered via gavage by LC-MS/MS analysis; format: ADME, organism-based; details: in vivo; summary of the method: as §2
[4] = Cmax in Beagle dog at 3 mg/kg, po administered via gavage by LC-MS/MS analysis; format: ADME, organism-based, Canis lupus familiaris; parameters: route oral, dose 3 mg/kg; details: in vivo
Summary of the method: (§3)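 Male beagle dogs (7–10 kg), fasted overnight and fed 4 h postdose, received the bis-hydrochloride salt at 3 mpk by oral gavage. Plasma concentrations by LC-MS/MS; Cmax and AUClast from the oral dose.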

[5] = Half life in Sprague-Dawley rat at 0.3 mg/kg, iv by LC-MS/MS analysis; format: ADME, organism-based; details: in vivo; summary of the method: as §2
[6] = Oral bioavailability in Beagle dog at 3 mg/kg administered via gavage by LC-MS/MS analysis; format: ADME, organism-based, Canis lupus familiaris; details: in vivo; summary of the method: as §2
[7] = AUClast in Beagle dog at 3 mg/kg, po administered via gavage by LC-MS/MS analysis; format: ADME, organism-based, Canis lupus familiaris; parameters: time 0 - last, route oral, dose 3 mg/kg; details: in vivo; summary of the method: as §3
[8] = AUClast in Sprague-Dawley rat at 3 mg/kg, po administered via gavage by LC-MS/MS analysis; format: ADME, organism-based; parameters: route oral, time 0 - last, dose 3 mg/kg; details: in vivo; summary of the method: as §1
[9] = Volume of distribution at steady state in Beagle dog at 0.3 mg/kg, iv by LC-MS/MS analysis; format: ADME, organism-based, Canis lupus familiaris; details: in vivo; for Vdss: 0.3 mg/kg; summary of the method: as §2
[10] = Half life in Beagle dog at 0.3 mg/kg, iv by LC-MS/MS analysis; format: ADME, organism-based, Canis lupus familiaris; details: in vivo; for t1/2: 0.3 mg/kg; summary of the method: as §2
[11] = Intrinsic clearance in dog hepatocytes […] at 2 uM measured after 15 to 120 mins by LC-MS analysis; format: ADME, cell-based, Canis lupus familiaris, Hepatocyte; details: time 15-120 min
Summary of the method: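 Hepatocytes at 2×10^6 viable cells/mL, mixed with an equal volume of 2 μM compound in KHB buffer. Incubated at 37 °C and quenched with ACN at 0, 15, 30, 60 and 120 min. Analysed by LC/MS, with percent remaining from peak area ratio to internal standard against 0 min. Half-life from a single-phase exponential fit.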

[12] = Permeability across basolateral to apical side in human Caco-2 cells at 10 uM measured after 90 mins by LC-MS/MS analysis; format: ADME, cell-based
Summary of the method: (§4)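 Caco-2 monolayers grown 21–28 days on polycarbonate filter inserts, with TEER and Lucifer Yellow checked before and after. Compound at 10 μM in HBSS with 25 mM HEPES, pH 7.4. Run A→B and B→A at 37 °C for 90 min. Receiver and donor samples quantified by LC-MS/MS.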

[13] = Permeability across apical to basolateral side in human Caco-2 cells at 10 uM measured after 90 mins by LC-MS/MS analysis; format: ADME, cell-based; summary of the method: as §4
[14] = rat, microsomes, 0.75 h, 1 µM
[15] = Cmax in CD-1 mouse at 10 mg/kg, po administered via gavage by LC-MS/MS analysis; format: ADME, organism-based; parameters: route oral, dose 10 mg/kg; details: in vivo
Summary of the method: (§5)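 Female CD-1 mice (20–30 g), food and water ad libitum, given the bis-hydrochloride salt at 10 mpk by oral gavage. Plasma quantified by LC-MS/MS; Cmax and AUClast from the oral dose.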

[16] = Volume of distribution at steady state in cynomolgus monkey at 0.3 mg/kg, iv by LC-MS/MS analysis; format: ADME, organism-based, Macaca fascicularis; details: in vivo, read-out: Vdss
Summary of the method: (§6)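 Bis-hydrochloride salt dosed 0.3 mg/kg IV and 3 mg/kg PO (mouse: 3 mg/kg IV, 10 mg/kg PO); female CD-1 mice, male beagle dogs, male cynomolgus monkeys; monkeys and dogs fasted overnight and fed 4 h postdose. IV via tail (mouse) or cephalic vein; PO by oral (mouse) or nasal (monkey) gavage. K2EDTA plasma sampled predose to 24 h; LC-MS/MS. CL, Vdss, t1/2 from IV; F% from oral dose.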

[17] = AUClast in CD-1 mouse at 10 mg/kg, po administered via gavage by LC-MS/MS analysis; format: ADME, organism-based; parameters: time 0 - last, route oral, dose 10 mg/kg; details: in vivo; summary of the method: as §5
[18] = Volume of distribution at steady state in CD-1 mouse at 3 mg/kg, iv by LC-MS/MS analysis; format: ADME, organism-based; details: in vivo, read-out: Vdss; summary of the method: as §6
[19] = Oral bioavailability in cynomolgus monkey at 3 mg/kg administered via gavage by LC-MS/MS analysis; format: ADME, organism-based, Macaca fascicularis; details: in vivo; summary of the method: as §6
[20] = Cmax in cynomolgus monkey at 3 mg/kg, po administered via gavage by LC-MS/MS analysis; format: ADME, organism-based, Macaca fascicularis; parameters: route oral, dose 3 mg/kg; details: in vivo
Summary of the method: (§7)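 Male cynomolgus monkeys (3–5 kg), fasted overnight and fed 4 h postdose, dosed with the bis-hydrochloride salt at 3 mpk by nasal gavage. Blood from saphenous or cephalic vein into K2EDTA at predose and 0.083–24 h (0.083, 0.25, 0.5, 1, 2, 4, 8, 24 h). Plasma quantified by LC-MS/MS; Cmax and AUClast from the oral dose.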

[21] = Clearance in Beagle dog at 0.3 mg/kg, iv by LC-MS/MS analysis; format: ADME, organism-based, Canis lupus familiaris; details: in vivo; summary of the method: as §6
[22] = Free plasma concentration in NSG mouse xenografted with human H460 cells at 50 mg/kg, po administered as single dose via gavage measured after 8 hrs by LC-MS analysis; format: ADME, organism-based; details: in vivo
Summary of the method: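 Female NSG mice, 6–10 weeks old, bearing H460 tumours (5×10^5 cells with matrigel 1:1) of 300–400 mm³. Given a single oral gavage dose of bis-hydrochloride salt in 0.5% methylcellulose. Six animals per group. Free plasma concentration taken at 8 or 24 h, given as mean with standard deviation.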

[23] = Free plasma concentration in NSG mouse xenografted with human H460 cells at 10 mg/kg, po administered as single dose via gavage measured after 8 hrs by LC-MS analysis; format: ADME, organism-based; details: in vivo
[24] = Half life in CD-1 mouse at 3 mg/kg, iv by LC-MS/MS analysis; format: ADME, organism-based; details: in vivo; summary of the method: as §6
[25] = Free plasma concentration in NSG mouse xenografted with human H460 cells at 250 mg/kg, po administered as single dose via gavage measured after 8 hrs by LC-MS analysis; format: ADME, organism-based; details: in vivo
[26] = Half life in cynomolgus monkey at 0.3 mg/kg, iv by LC-MS/MS analysis; format: ADME, organism-based, Macaca fascicularis; details: in vivo; summary of the method: as §6
[27] = Free plasma concentration in NSG mouse xenografted with human H460 cells at 10 mg/kg, po administered as single dose via gavage measured after 24 hrs by LC-MS analysis; format: ADME, organism-based; details: in vivo
[28] = Clearance in cynomolgus monkey at 0.3 mg/kg, iv by LC-MS/MS analysis; format: ADME, organism-based, Macaca fascicularis; details: in vivo; summary of the method: as §6
[29] = AUClast in cynomolgus monkey at 3 mg/kg, po administered via gavage by LC-MS/MS analysis; format: ADME, organism-based, Macaca fascicularis; parameters: route oral, time 0 - last, dose 3 mg/kg; details: in vivo; summary of the method: as §7
[30] = Free plasma concentration in NSG mouse xenografted with human H460 cells at 250 mg/kg, po administered as single dose via gavage measured after 24 hrs by LC-MS analysis; format: ADME, organism-based; details: in vivo
[31] = Oral bioavailability in CD-1 mouse at 10 mg/kg administered via gavage by LC-MS/MS analysis; format: ADME, organism-based; details: in vivo; summary of the method: as §6
[32] = Cmax in Sprague-Dawley rat at 2 mg/kg, po administered via gavage by LC-MS/MS analysis; format: ADME, organism-based; parameters: route oral, dose 2 mg/kg; details: in vivo
[33] = Oral bioavailability in Sprague-Dawley rat at 2 mg/kg administered via gavage by LC-MS/MS analysis; format: ADME, organism-based; details: in vivo
[34] = AUClast in Sprague-Dawley rat at 2 mg/kg, po administered via gavage by LC-MS/MS analysis; format: ADME, organism-based; parameters: route oral, time 0 - last, dose 2 mg/kg; details: in vivo
[35] = Intrinsic clearance in monkey hepatocytes […] at 2 uM measured after 15 to 120 mins by LC-MS analysis; format: ADME, cell-based, Macaca mulatta, Hepatocyte; details: rhesus monkey, time 15-120 min
[36] = human, microsomes, 0.75 h, 1 µM
[37] = Intrinsic clearance in monkey liver microsomes assessed per kg protein at 1 uM measured up to 45 mins in presence of NADPH by LC-MS/MS analysis; format: ADME, Macaca mulatta, Microsome; details: rhesus monkey, 0.75 h
[38] = Intrinsic clearance in mouse liver microsomes assessed per kg protein at 1 uM measured up to 45 mins in presence of NADPH by LC-MS/MS analysis; format: ADME, Microsome; details: 0.75 h
[39] = Intrinsic clearance in mouse hepatocytes […] at 2 uM measured after 15 to 120 mins by LC-MS analysis; format: ADME, cell-based, Hepatocyte; details: time 15-120 min

CNC(=O)c1cn(C[C@H](F)CCc2ccc(NC(=O)Cc3cc(OC4CC(F)(F)C4)ccn3)nn2)nn1.Cl
Cmax [1]: 5.8 µM | Vdss [2]: 0.2 L/kg | F [3]: 48% | Cmax [4]: 2.7 µM | t1/2 [5]: 1.2 h | F [6]: 34% | AUClast [7]: 10 µM·h | AUClast [8]: 16 µM·h | Vdss [9]: 0.5 L/kg | t1/2 [10]: 2.3 h

CNC(=O)c1cn(C[C@H](F)CCc2ccc(NC(=O)Cc3cc(OC4CC(F)(F)C4)ccn3)nn2)nn1
CLint [11]: 4 mL/min/kg | permeability [12]: 20 10^-6 cm/s | permeability [13]: 1.8 10^-6 cm/s

CNC(=O)c1cn(CCCCc2ccc(NC(=O)Cc3cc(OCC(F)(F)F)ccn3)nn2)nn1
CLH [14]: 0.4 mL/min

CNC(=O)c1cn(C[C@H](F)CCc2ccc(NC(=O)Cc3cc(C(F)(F)F)cc(C)n3)nn2)nn1
Cmax [1]: 4.4 µM | Vdss [2]: 0.2 L/kg | F [3]: 28% | CLint [11]: 9 mL/min/kg | Cmax [4]: 4.5 µM | permeability [12]: 25 10^-6 cm/s | t1/2 [5]: 3.3 h | F [6]: 21% | AUClast [7]: 23 µM·h | AUClast [8]: 24 µM·h | Vdss [9]: 0.2 L/kg | t1/2 [10]: 2.6 h | permeability [13]: 7.7 10^-6 cm/s

CNC(=O)c1cn(C[C@H](F)CCc2ccc(NC(=O)Cc3cc(OC4CC(F)(F)C4)cc(C)n3)nn2)nn1.Cl.Cl
Cmax [15]: 19 µM | Vd [16]: 0.31 L/kg | AUClast [17]: 67 µM·h | Vd [18]: 0.27 L/kg | Cmax [1]: 32 µM | bioavailability [19]: 72% | Vdss [2]: 0.1 L/kg | F [3]: 70% | Cmax [4]: 31 µM | Cmax [20]: 6.5 µM | clearance [21]: 0.59 mL/min/kg | Cp(f) [22]: 0.198 µM | Cp(f) [23]: 0.029 µM | t1/2 [5]: 5.3 h | F [6]: > 100% | half-life [24]: 1 h | Cp(f) [25]: 0.316 µM | half-life [26]: 0.9 h | AUClast [7]: 250 µM·h | Cp(f) [27]: 0.006 µM | AUClast [8]: 208 µM·h | clearance [28]: 8 mL/min/kg | Vd ([9]; Beagle, read-out: Vdss): 0.18 L/kg | half-life ([10]; Beagle): 5.3 h | AUC(0-t) [29]: 8.7 µM·h | Cp(f) [30]: 0.316 µM | F [31]: 89%

CNC(=O)c1cn(C[C@H](F)CCc2ccc(NC(=O)Cc3cc(-c4cccc(OC(F)(F)F)c4)ccn3)nn2)nn1.Cl
Vdss [2]: 1 L/kg | Cmax [32]: 0.35 µM | Cmax [4]: 0.58 µM | t1/2 [5]: 2.7 h | F [6]: 8% | AUClast [7]: 2.5 µM·h | Vdss [9]: 0.5 L/kg | t1/2 [10]: 2.5 h | F [33]: 19% | AUClast [34]: 1.2 µM·h

CNC(=O)c1cn(C[C@H](F)CCc2ccc(NC(=O)Cc3cc(OC4CC(F)(F)C4)cc(C)n3)nn2)nn1 [IPN-60090]
CLint [35]: 12 mL/min/kg | CLH [36]: <= 0.7 ml/min | CLint [11]: 7 mL/min/kg | permeability [12]: 25 10^-6 cm/s | CLint [37]: 21 mL/min/kg | CLint [38]: 55 mL/min/kg | CLint [39]: 16 mL/min/kg | permeability [13]: 5.2 10^-6 cm/s
